From publication PMC12900291 (European journal of medicinal chemistry, 2025)
Values joined by “and” are separate entries in the source; they are usually repeats but may differ in a detail not shown here. Identical values can stand only once.

Tests used:
SERCA2a [1] = target: T1, SERCA2a (Sus scrofa, UniProt P11607); experiment: NADH-coupled enzyme-linked Ca2+-ATPase activity assay in cardiac SR vesicles; format: biochemical, porcine; conditions: for Max increase (%): vs no compound; for EC50 / Ca2+-ATPase [Ca2+]MAX % effect / Ca2+-ATPase [Ca2+]MID % effect: cardiac SR
SERCA2a [2] = target: T1, SERCA2a; experiment: oxalate-based Ca2+-uptake; format: biochemical, porcine; conditions: cardiac SR
Outline: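 Porcine left-ventricular SR vesicles (30 μg/mL) were prepared by differential centrifugation. Buffer: 50 mM MOPS, 100 mM KCl, 30 mg/mL sucrose, 10 mM potassium oxalate, 2 μM Fluo-4, free Ca2+ at pCa 8.0, 6.2 or 5.4, test compound 0.048–50 μM (two-fold series). Incubation 20 min at 22 °C, dark; 5 mM MgATP start; Fluo-4 decrease (ex 485/em 520 nm) tracked 15 min. Basal pCa 8.0 rate subtracted; Hill fit gives EC50 and % effect.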

Intrinsic clearance = format: in vitro ADME, human; conditions: for Thalf: human liver S9 0.5 mg/mL, 1 μM compound, NADPH, 37 °C; for microsomal CLint at 1 μM: human, liver S9 fraction, pH 7.4
[3] = Ca2+-ATPase activity, [Ca2+]MAX (pCa 5.4), mean±SD, n=4-6
[4] = Ca2+-Uptake [Ca2+]MAX EC50 (μM), [Ca2+]MAX (pCa 5.4)
[5] = Ca2+-Uptake [Ca2+]MID EC50 (μM), [Ca2+]MID (pCa 6.2)
[6] = Ca2+-ATPase [Ca2+]MAX EC50 (μM), [Ca2+]MAX (pCa 5.4)
[7] = Ca2+-ATPase [Ca2+]MID EC50 (μM), [Ca2+]MID (pCa 6.2)

T1 sequence (P11607 1-997 isoform P11607-2): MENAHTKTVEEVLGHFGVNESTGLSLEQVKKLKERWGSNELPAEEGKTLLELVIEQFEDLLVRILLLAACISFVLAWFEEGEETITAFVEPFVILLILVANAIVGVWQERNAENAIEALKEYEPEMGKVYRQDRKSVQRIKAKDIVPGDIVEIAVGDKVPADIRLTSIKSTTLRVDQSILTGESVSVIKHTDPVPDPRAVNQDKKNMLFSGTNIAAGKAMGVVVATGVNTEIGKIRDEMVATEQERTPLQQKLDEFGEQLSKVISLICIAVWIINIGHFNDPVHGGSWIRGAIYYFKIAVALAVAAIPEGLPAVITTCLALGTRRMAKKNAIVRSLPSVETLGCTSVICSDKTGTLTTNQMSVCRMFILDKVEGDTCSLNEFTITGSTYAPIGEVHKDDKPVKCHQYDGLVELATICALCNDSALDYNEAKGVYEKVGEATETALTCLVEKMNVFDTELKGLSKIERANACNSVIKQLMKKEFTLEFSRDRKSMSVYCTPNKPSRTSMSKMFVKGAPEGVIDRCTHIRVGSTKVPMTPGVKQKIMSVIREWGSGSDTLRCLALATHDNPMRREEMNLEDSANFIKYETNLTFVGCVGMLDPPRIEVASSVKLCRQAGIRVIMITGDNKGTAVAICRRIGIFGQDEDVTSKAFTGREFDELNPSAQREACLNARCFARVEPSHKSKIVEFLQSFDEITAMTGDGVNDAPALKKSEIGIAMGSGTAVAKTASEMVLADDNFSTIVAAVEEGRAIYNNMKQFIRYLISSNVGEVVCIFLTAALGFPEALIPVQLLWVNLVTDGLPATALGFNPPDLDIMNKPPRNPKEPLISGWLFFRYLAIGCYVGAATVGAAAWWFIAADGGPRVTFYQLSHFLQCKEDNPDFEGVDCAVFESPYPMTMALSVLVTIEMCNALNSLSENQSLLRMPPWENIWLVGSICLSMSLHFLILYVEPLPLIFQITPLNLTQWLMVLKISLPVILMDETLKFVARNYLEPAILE

Row | Compound | Max increase (%) (SERCA2a [1]; [3]) | other results
1 | CCCN(Cc1ccccc1OC)C(=O)c1cccc(C)c1 [Compound 10, N-(2-Methoxybenzyl)-3-methyl-N-propylbenzamide] | 59±13% | 
2 | CCCN(Cc1ccccc1OC)C(=O)c1ccc(C)cc1 [Compound 11, N-(2-Methoxybenzyl)-4-methyl-N-propylbenzamide] | 61±7.0% | 
3 | CCCN(Cc1ccccc1OC)C(=O)c1cc2ccccc2s1 [Compound 7, N-(2-Methoxybenzyl)-N-propylbenzo[b]thiophene-2-carboxamide] | 76% and 76±19% | 
4 | CCN(Cc1ccccc1OC)C(=O)c1cc(F)c(C)c(Br)c1 [Compound 54, 3-Bromo-N-ethyl-5-fluoro-N-(2-methoxybenzyl)-4-methylbenzamide] |  | Max decrease (%) (SERCA2a [1]; [3]): −70±3.4%; inhibition at 50 µM (SERCA2a [1]; read-out: inhibition of Ca2+-ATPase activity): 70%
5 | CCCN(Cc1ccccc1OC)C(=O)c1scc(C)c1C [Compound 2, N-(2-Methoxybenzyl)-3,4-dimethyl-N-propylthiophene-2-carboxamide] | 47±7.1% | 
6 | CCCN(Cc1ccccc1OC)C(=O)c1ccc(Cl)cc1 [Compound 17, 4-Chloro-N-(2-methoxybenzyl)-N-propylbenzamide] | 64±7.6% | 
7 | CCCN(Cc1ccccc1OC)C(=O)c1cc(C)cs1 [Compound 3, N-(2-Methoxybenzyl)-4-methyl-N-propylthiophene-2-carboxamide] | 45±9.2% | 
8 | CCCN(Cc1ccccc1OC)C(=O)c1cccc(OC)c1 [Compound 19, 3-Methoxy-N-(2-methoxybenzyl)-N-propylbenzamide] | 45±14% | 
9 | CCCN(Cc1ccccc1OC)C(=O)c1ccc(Cl)s1 [Compound 6, 5-Chloro-N-(2-methoxybenzyl)-N-propylthiophene-2-carboxamide] | 37±9.4% | 
10 | CCCN(Cc1ccccc1OC)C(=O)c1ccccc1C [Compound 9, N-(2-Methoxybenzyl)-2-methyl-N-propylbenzamide] | 28±10% | 
11 | CCCN(Cc1ccccc1OC)C(=O)c1ccccc1F [Compound 12, 2-Fluoro-N-(2-methoxybenzyl)-N-propylbenzamide] | 40±10% | 
12 | CCCN(Cc1ccccc1OC)C(=O)c1ccsc1 [Compound 5, N-(2-Methoxybenzyl)-N-propylthiophene-3-carboxamide] | 29±8.4% | 
13 | CCCN(Cc1ccccc1OC)C(=O)c1cccc(Cl)c1 [Compound 16, 3-Chloro-N-(2-methoxybenzyl)-N-propylbenzamide] | 61±9.4% | 
14 | CCCN(Cc1ccccc1OC)C(=O)c1cccs1 [Compound 4, N-(2-Methoxybenzyl)-N-propylthiophene-2-carboxamide] | 30±14% | 
15 | CCCN(Cc1ccccc1OC)C(=O)c1ccccc1OC [Compound 18, 2-Methoxy-N-(2-methoxybenzyl)-N-propylbenzamide] | 27±9.3% | 
16 | CCCN(Cc1ccccc1OC)C(=O)c1ccccc1Cl [Compound 15, 2-Chloro-N-(2-methoxybenzyl)-N-propylbenzamide] | 35±10% | 
17 | CCCN(Cc1ccccc1OC)C(=O)c1ccc(F)cc1 [Compound 14, 4-Fluoro-N-(2-methoxybenzyl)-N-propylbenzamide] | 55±11% | 
18 | CCCN(Cc1ccccc1OC)C(=O)c1cccc(F)c1 [Compound 13, 3-Fluoro-N-(2-methoxybenzyl)-N-propylbenzamide] | 53±17% | 

Now from value to compound, other results behind:

Row | Max increase (%) (SERCA2a [1]; [3]) | Compound | other results
19 | 22% and 22±6.4% | COc1cccc2c1CN(C(=O)c1cc(C)c(C)s1)CC2 [Compound 42, (4,5-diMethylthiophen-2-yl)(8-methoxy-3,4-dihydroisoquinolin-2(1H)-yl)methanone] | 
20 | ablated activity | CCCN(Cc1ccncc1F)C(=O)c1cc(C)c(C)s1 [Compound 50, N-((3-Fluoropyridin-4-yl)methyl)-4,5-dimethyl-N-propylthiophene-2-carboxamide] | 
21 | 46±5.5% | CCCN(Cc1ccccc1OC)C(=O)c1cccc(Br)c1 [Compound 22, 3-Bromo-N-(2-methoxybenzyl)-N-propylbenzamide] | EC50 (SERCA2a [2]; [4]): 0.36 ± 0.14 µM; EC50 (SERCA2a [2]; [5]): 12.4 ± 8.4 µM; Ca2+-Uptake [Ca2+]MAX % effect (SERCA2a [2]; [Ca2+]MAX (pCa 5.4)): 11±3.8%; Ca2+-Uptake [Ca2+]MAX EC50 (μM) (SERCA2a [2]; [Ca2+]MAX (pCa 5.4)): decreased; EC50 (SERCA2a [1]; [6]): 1.5 ± 0.31 µM; EC50 (SERCA2a [1]; [7]): 1.4 ± 0.8 µM; Thalf (Intrinsic clearance): 23.8 min; microsomal CLint at 1 μM (Intrinsic clearance): 56 ± 9 µL/min/mg
22 | 48±4.6% | CCCN(Cc1ccccc1OC)C(=O)c1cccc(Br)c1F [Compound 24, 3-Bromo-2-fluoro-N-(2-methoxybenzyl)-N-propylbenzamide] | EC50 (SERCA2a [2]; [4]): 1.4 ± 0.65 µM; EC50 (SERCA2a [2]; [5]): 0.83 ± 0.3 µM; Ca2+-Uptake [Ca2+]MAX % effect (SERCA2a [2]; [Ca2+]MAX (pCa 5.4)): 12±3.0%; Ca2+-Uptake [Ca2+]MID % effect (SERCA2a [2]; [Ca2+]MID (pCa 6.2)): 8.5±3.3%; EC50 (SERCA2a [1]; [6]): 3.4 ± 0.29 µM; EC50 (SERCA2a [1]; [7]): 3.3 ± 1.9 µM; Ca2+-ATPase [Ca2+]MAX % effect (SERCA2a [1]; [Ca2+]MAX (pCa 5.4)): 48±4.6%; Ca2+-ATPase [Ca2+]MID % effect (SERCA2a [1]; [Ca2+]MID (pCa 6.2)): 25±5.6%; Thalf (Intrinsic clearance): 51.3 min; microsomal CLint at 1 μM (Intrinsic clearance): 25 ± 4 µL/min/mg
23 | 52±9.2% | COc1ccccc1CN(C)C(=O)c1cc(C)c(C)s1 [Compound 31, N-(2-Methoxybenzyl)-N,4,5-trimethylthiophene-2-carboxamide] | 
24 | 46±7.8% | CCCN(Cc1ccccc1OC)C(=O)c1cccc(Br)n1 [Compound 27, 6-Bromo-N-(2-methoxybenzyl)-N-propylpicolinamide] | 
25 | abolished activity | CCCN(Cc1ccccc1)C(=O)c1cc(C)c(C)s1 [Compound 44, N-Benzyl-4,5-dimethyl-N-propylthiophene-2-carboxamide] | 
26 | 45±8.4% | CCN(Cc1ccccc1OC)C(=O)c1ccc(F)c(Br)c1 [Compound 53, 3-Bromo-N-ethyl-4-fluoro-N-(2-methoxybenzyl)benzamide] | 
27 | 51% and 51±17% | CCCN(Cc1ccccc1OC)C(=O)c1ccccc1C(F)(F)F [Compound 20, N-(2-Methoxybenzyl)-N-propyl-2-(trifluoromethyl)benzamide] | 
28 | 46±6.3% | CCN(Cc1ccccc1OC)C(=O)c1cccc(Br)c1 [Compound 51, 3-Bromo-N-ethyl-N-(2-methoxybenzyl)benzamide] | 
29 | 75% and 75±8.6% | COc1ccccc1CN(CCC(F)(F)F)C(=O)c1cc(C)c(C)s1 [Compound 41, N-(2-Methoxybenzyl)-4,5-dimethyl-N-(3,3,3-trifluoropropyl)thiophene-2-carboxamide] | 
30 | 22% and 22±8.6% | COc1ccccc1CN(CCCF)C(=O)c1cc(C)c(C)s1 [Compound 39, N-(3-Fluoropropyl)-N-(2-methoxybenzyl)-4,5-dimethylthiophene-2-carboxamide] | 
31 | 46±7.4% | CCN(Cc1ccccc1OC)C(=O)c1cccc(Br)c1F [Compound 52, 3-Bromo-N-ethyl-2-fluoro-N-(2-methoxybenzyl)benzamide] | 
32 | 72% and 72±8.5% | CCCCN(Cc1ccccc1OC)C(=O)c1cc(C)c(C)s1 [Compound 33, N-Butyl-N-(2-methoxybenzyl)-4,5-dimethylthiophene-2-carboxamide] | EC50 (SERCA2a [2]; [4]): 1.1 ± 0.35 µM; EC50 (SERCA2a [2]; [5]): 0.63 ± 0.21 µM; Ca2+-Uptake [Ca2+]MAX % effect (SERCA2a [2]; [Ca2+]MAX (pCa 5.4)): 22±5.6%; Ca2+-Uptake [Ca2+]MAX EC50 (μM) (SERCA2a [2]; [Ca2+]MAX (pCa 5.4)): unchanged; Ca2+-Uptake [Ca2+]MID % effect (SERCA2a [2]; [Ca2+]MID (pCa 6.2)): 15±7.0%; EC50 (SERCA2a [1]; [6]): 4 ± 0.8 µM; EC50 (SERCA2a [1]; [7]): 3 ± 1 µM; Ca2+-ATPase [Ca2+]MAX % effect (SERCA2a [1]; [Ca2+]MAX (pCa 5.4)): 72±8.5%; Ca2+-ATPase [Ca2+]MID % effect (SERCA2a [1]; [Ca2+]MID (pCa 6.2)): 23±6.0%; Thalf (Intrinsic clearance): 16.6 min; microsomal CLint at 1 μM (Intrinsic clearance): 83 ± 4.2 µL/min/mg
33 | 43±7.9% | COc1ccccc1CN(C(=O)c1cc(C)c(C)s1)C(C)C [Compound 34, N-Isopropyl-N-(2-methoxybenzyl)-4,5-dimethylthiophene-2-carboxamide] | 
34 | 21±4.9% | CCCN(Cc1ccccc1OC)C(=O)c1ccnc(Br)c1 [Compound 29, 2-Bromo-N-(2-methoxybenzyl)-N-propylisonicotinamide] | 
35 | abolished | COc1ccccc1CN(CCO)C(=O)c1cc(C)c(C)s1 [Compound 36, N-(2-Hydroxyethyl)-N-(2-methoxybenzyl)-4,5-dimethylthiophene-2-carboxamide] | 
36 | 46±8.9% | COc1ccccc1CN(C(=O)c1cc(C)c(C)s1)C1CC1 [Compound 35, N-Cyclopropyl-N-(2-methoxybenzyl)-4,5-dimethylthiophene-2-carboxamide] | 
37 | 28±5.7% | CCCN(Cc1ccccc1OC)C(=O)c1cncc(Br)c1 [Compound 28, 5-Bromo-N-(2-methoxybenzyl)-N-propylnicotinamide] | 
38 | 89% and 89±24% | CCCN(Cc1ccccc1F)C(=O)c1cc(C)c(C)s1 [Compound 48, N-(2-Fluorobenzyl)-4,5-dimethyl-N-propylthiophene-2-carboxamide] | 
39 | 91% and 91±12.6% | COc1ccccc1CN(CCC(F)F)C(=O)c1cc(C)c(C)s1 [Compound 40, N-(3,3-Difluoropropyl)-N-(2-methoxybenzyl)-4,5-dimethylthiophene-2-carboxamide] | 
40 | 24±9.1% | COc1ccccc1CNC(=O)c1cc(C)c(C)s1 [Compound 30, N-(2-methoxybenzyl)-4,5-dimethylthiophene-2-carboxamide] | 
